From ChEMBL document CHEMBL4616669, “Bioisosteric Replacement of Arylamide-Linked Spine Residues with N-Acylhydrazones and Selenophenes as a Design Strategy to Novel Dibenzosuberone Derivatives as Type I 1/2 p38α MAP Kinase Inhibitors” (J Med Chem, 2020)

What was measured:
[1] = target: T1, Mitogen-activated protein kinase 14 (Homo sapiens, UniProt Q16539); experiment: Inhibition of p38alpha MAPK (unknown origin) assessed as target residence time using ATF2 as substrate preincubated for 1 hr followed by jump dilution in presence of substrate and measured every 3 mins for 4 hrs by TR-FRET assay
[2] = target: T1, Mitogen-activated protein kinase 14; experiment: Inhibition of recombinant human full-length N-terminal GST-tagged p38alpha MAPK expressed in baculovirus infected Sf9 insect cells using p38 peptide as substrate preincubated for 15 mins followed by substrate addition and measured after 60 mins by ADP-glo assay
[3] = target: T1, Mitogen-activated protein kinase 14; experiment: Inhibition of NanoBRET kinase tracer K4 binding to full-length human C-terminal NanoLuc-tagged p38alpha MAPK expressed in HEK293T cells incubated for 2 hrs by NanoBRET NanoGlo substrate based NanoBRET assay; type: cell-based, HEK-293T
Method in brief: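 Cellular reporter-displacement NanoBRET format, run in intact cells where the competing substrate ATP is present at cellular concentrations. The result is reported as an IC50.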

[4] = target: T1, Mitogen-activated protein kinase 14; experiment: Inhibition of p38alpha MAPK in human whole blood assessed as reduction in LPS-induced TNFalpha production preincubated for 2.5 hrs followed by LPS stimulation by ELISA; type: tissue-based
[5] = Stability of the compound in human liver microsomes at 100 uM measured after 180 mins in presence of NADPH generating system by LC-MS/MS analysis; type: ADME, Microsome; conditions: 3 h
[6] = Drug metabolism in human liver microsomes assessed as oxidation at 100 uM measured after 180 mins in presence of NADPH generating system by LC-MS/MS analysis; type: ADME, Microsome; conditions: 3 h

T1 sequence (Q16539 whole entry): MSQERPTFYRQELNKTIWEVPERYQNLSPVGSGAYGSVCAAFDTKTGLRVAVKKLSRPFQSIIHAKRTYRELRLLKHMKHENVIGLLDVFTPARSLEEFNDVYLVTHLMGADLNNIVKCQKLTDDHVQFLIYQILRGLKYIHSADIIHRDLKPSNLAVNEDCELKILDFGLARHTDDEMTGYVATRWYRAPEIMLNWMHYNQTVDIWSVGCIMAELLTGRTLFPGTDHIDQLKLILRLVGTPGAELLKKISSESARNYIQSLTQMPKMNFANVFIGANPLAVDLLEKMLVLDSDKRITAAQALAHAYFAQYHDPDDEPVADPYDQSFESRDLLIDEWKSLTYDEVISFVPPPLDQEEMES

O=C(NCCN1CCOCC1)c1ccc2c(c1)C(=O)c1ccc(Nc3ccc(F)c(NC(=O)c4ccccc4)c3)cc1CC2
TIME [1]: 0.0511 h

O=C(NCCN1CCOCC1)c1ccc2c(c1)C(=O)c1ccc(Nc3ccc(F)c(/C=N/NC(=O)c4cccs4)c3)cc1CC2
IC50 [2]: 29.7 nM | IC50 [3]: 15.5 nM | IC50 [4]: 276 nM | TIME [1]: 0.372 h

O=C(NCCN1CCOCC1)c1ccc2c(c1)C(=O)c1ccc(Nc3ccc(F)c(/C=N/NC(=O)c4ccccc4)c3)cc1CC2
IC50 [2]: 19.7 nM | IC50 [3]: 6.3 nM | IC50 [4]: 47 nM | TIME [1]: 0.231 h | Stability [5]: Stable | Drug metabolism [6]: Metabolite_Notdetected

O=C1c2ccc(Nc3ccc(F)cc3F)cc2CCc2ccc(OC[C@H](O)CO)cc21
TIME [1]: 0.0244 h

O=C(NCCN1CCOCC1)c1ccc2c(c1)C(=O)c1ccc(Nc3ccc(F)c(/C=N/NC(=O)c4ccc[se]4)c3)cc1CC2
IC50 [2]: 16 nM | IC50 [3]: 30.4 nM | IC50 [4]: 490 nM | TIME [1]: 0.281 h

O=C(NCCN1CCOCC1)c1ccc2c(c1)C(=O)c1ccc(Nc3ccc(F)c(NC(=O)c4ccc[se]4)c3)cc1CC2
IC50 [2]: 24.6 nM | IC50 [3]: 4.9 nM | IC50 [4]: 101 nM | TIME [1]: 0.443 h | Drug metabolism [6]: Metabolite_Notdetected

O=C(NCCN1CCOCC1)c1ccc2c(c1)C(=O)c1ccc(Nc3ccc(F)c(NC(=O)c4cccs4)c3)cc1CC2
IC50 [2]: 12 nM | IC50 [4]: 43 nM | TIME [1]: 0.207 h
